{"data": "Measurements pooled from the literature", "target": "Mu-type opioid receptor (OPRM1, Homo sapiens, UniProt P35372)"}
{"Compound": "CC(NCCc1ccc(O)cc1)C(O)c1ccc(O)cc1 (stereo not drawn)", "test": "ligand displacement, radioligand", "quantity": "IC50", "value": "9180 nM"}
{"Compound": "Cc1ccc(CNC(=O)CNC(=O)[C@@H]2Cc3ccccc3CN2C(=O)[C@@H](N)Cc2c(C)cc(O)cc2C)cc1", "test": "ligand displacement, radioligand", "setting": "cell membranes", "quantity": "Ki", "value": "3.7 nM"}
{"Compound": "CCCCCCCCC[C@@H]1CC(=O)NCC(=O)N[C@H](Cc2ccc(O)cc2)C(=O)NCC(=O)N[C@@H](Cc2ccccc2)C(=O)O1", "test": "ligand displacement, radioligand", "quantity": "IC50", "value": "16000 nM"}
{"Compound": "CCCO[C@@]12Cc3cc(-c4ccccc4)cnc3[C@@H]3Oc4c(O)ccc5c4[C@@]31CCN(CC1CC1)[C@@H]2C5", "test": "cell-free assay", "quantity": "Ki", "value": "499 nM"}
{"Compound": "Cc1cc(O)cc(C)c1C[C@H](N)C(=O)N1Cc2ccccc2C[C@H]1C(=O)NCC(=O)NCc1ccc(Cl)cc1", "test": "ligand displacement, radioligand", "setting": "cell membranes", "quantity": "Ki", "value": "2.9 nM"}
{"Compound": "CCCCC/C=C\\C/C=C\\C/C=C\\CCCCC(=O)O", "test": "ligand displacement, radioligand", "setting": "cell membranes", "quantity": "Ki", "value": "22700 nM"}
{"Compound": "CC(CCc1ccccc1)NC(C)C(O)c1ccc(O)cc1 (stereo not drawn)", "test": "ligand displacement, radioligand", "quantity": "IC50", "value": "9950 nM"}
{"Compound": "Cc1cc(O)cc(C)c1C[C@H](N)C(=O)N1Cc2ccccc2C[C@H]1C(=O)NCC(=O)NCc1ccc(N)cc1", "test": "ligand displacement, radioligand", "setting": "cell membranes", "quantity": "Ki", "value": "34 nM"}
{"Compound": "CC(=O)Nc1ccccc1-c1cnc2c(c1)C[C@@]1(OCCCc3ccccc3)[C@H]3Cc4ccc(O)c5c4[C@@]1(CCN3CC1CC1)[C@H]2O5", "test": "cell-free assay", "quantity": "Ki", "value": "141 nM"}
{"Compound": "CC(CCc1ccc(O)cc1)NCCc1ccc(O)c(O)c1 (stereo not drawn)", "test": "ligand displacement, radioligand", "quantity": "IC50", "value": "1660 nM"}
{"Compound": "CN[C@]1(c2ccccc2Cl)CCCCC1=O", "test": "ligand displacement, radioligand", "quantity": "Ki", "value": "3000 nM"}
{"Compound": "Oc1cccc([C@@]23CCC[C@@H](C2)N(CCc2ccccc2)C[C@H]3O)c1 (relative stereo)", "test": "cell-free assay", "quantity": "Ki", "value": "~5 nM"}
